# Screening data (PubChem BioAssay)
# ZTA DNA inh: ZTA (EBV) inhibition in EBNA-1 counter-screen. ZTA-DNA binding, fluorescence polarization. actives 0.15% (n = 320,000). inhibition, % at 11 µM. P03206; in the data active = inhibition above about 33%
# Target sequence (P03206 whole entry, looked up): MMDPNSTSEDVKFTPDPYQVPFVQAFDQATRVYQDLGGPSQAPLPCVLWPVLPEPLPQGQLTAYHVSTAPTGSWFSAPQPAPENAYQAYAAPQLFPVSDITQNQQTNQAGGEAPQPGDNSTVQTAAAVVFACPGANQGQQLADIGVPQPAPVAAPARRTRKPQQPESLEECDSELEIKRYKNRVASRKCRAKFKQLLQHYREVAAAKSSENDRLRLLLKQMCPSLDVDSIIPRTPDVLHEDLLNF
# NS3 helicase inh: blocks Hepatitis C virus NS3 helicase unwinding; NS3 helicase DNA unwinding, Cy5 molecular beacon fluorescence; AID 1800; actives 0.56% (n = 290,000); inhibition, % at 10.9 µM;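 active = inhibition above the mean of all tested compounds plus 3 SD, set per campaign, cut at about 35% in these data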;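 note: 0% = DMSO wells and 100% = thioflavine S control wells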
#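 test system = hepatitis C virus NS3 helicase domain fragment enzyme | reagent = annealed dual-labelled DNA beacon duplex, ATP-started | times = 1 h at 25 °C | detection = Cy5 fluorescence, 0 and 60 min reads | read-out basis = percent inhibition from t60/t0 fluorescence ratio | control set = DMSO and thioflavine S | replication = one well per compound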
# eIF4H inh: inhibitors of RNA binding by human eIF4H; AID 2012; Q15056; eIF4H fluorescence polarization binding assay; inhibition, % at 35 µM; actives 0.94% (n = 290,000);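 note: calls also rest on retests at 20 µM and on dose response follow-up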
# EBNA-1 inh: blocks EBNA-1 binding to DNA | actives 0.34% (n = 300,000) | inhibition, % at 14.8 µM | EBNA-1 DNA binding, fluorescence polarization | AID 1950; in the data active = inhibition above about 28%
# MLLE-PAM2 inh: blocks PAM2 peptide binding to the PABP1 MLLE domain. P11940. GST-MLLE / FITC-PAM2 fluorescence polarization. inhibition, % at 20 µM. actives 0.36% (n = 360,000); in the data active = inhibition above about 35%, passing the limit was not always enough;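 note: plate controls were DMSO wells with GST-MLLE for no effect and wells lacking GST-MLLE protein for full effect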
# PABP polyA inh: blocks human PABP binding to poly(A) RNA; inhibition, % at 35 µM; fluorescence polarization; P11940; actives 1% (n = 290,000);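 note: calls also rest on retests at 20 µM and on dose response follow-up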
# Starred values were filed as active, the others as inactive; i = inactive; ? = inconclusive; · = no result shown; + = active, no number. Compounds with a hit are over-represented: about 2.1% of the library has one in this group of screens. Unless noted, the rule behind the calls is not given here.
SMILES,ZTA DNA inh,NS3 helicase inh,eIF4H inh,EBNA-1 inh,MLLE-PAM2 inh,PABP polyA inh
O=C(O)c1cc(-c2ccc(/C=C3/SC(=S)N(Cc4ccccc4)C3=O)o2)ccc1Cl,·,23,86*,·,i,9.1*
O=C1c2ccccc2C(=O)c2c(/C=C/N3CCCCC3)ccnc21,·,·,·,·,43*,·
CCOC(=O)C(CC)(CC)C(=O)/C=C/c1ccc(OC)cc1,0,4,0,-11,-5,4
O=C(CN1C(=O)/C(=C\c2cccc(Br)c2)Oc2ccccc21)NCCCN1CCOCC1,5,-36,-4,2,6,-10
C(=N\N=C\c1cccs1)/c1cccs1,13,2,2,-10,-5,3
COc1ccc([C@@H]2C[C@H]3CN(Cc4ccccc4OC)C(=O)[C@]34CCCN24)cc1C,2,3,52*,3,-23,17*
O=C(Nc1ccc(N2CCCCC2)cc1)c1ccc([N+](=O)[O-])o1,4,19,74*,5,-7,18*
Cc1c(Cl)cccc1NC(=O)CSc1ncnc2c1cnn2CCc1ccccc1,12,-6,-3,-6,-3,5
CC(c1ccccc1)n1cnc2ccccc21 (configuration not stated),-7,8,27,-4,7,0
O=C(O)CCCC(=O)N1N=C(c2c(-c3ccccc3)c3cc(Cl)ccc3[nH]c2=O)CC1c1cccs1 (configuration not stated),1,25,1,11,1,10
C=CCc1c(C)nc(-c2ccccc2)nc1Nc1ccccc1O,-30,-15,69,-2,0,+
COc1ccccc1NC(C)=[N+](C)CCNS(=O)(=O)c1ccc(Cl)cc1,-17,2,0,-1,-29,74*
COc1ccc(Nc2nc3[nH]c(=O)cc(O)c3s2)cc1,-7,13,56*,-21,-19,3
CCn1c(=N)n(CC(O)c2cccs2)c2ccccc21 (configuration not stated),-6,-13,-1,4,-4,1
O=C1C2Sc3[nH]c(=O)sc3C(c3ccccc3)C2C(=O)N1c1ccccc1 (configuration not stated),12,9,9,-8,21,11
COc1cccc(NC(=O)Nc2nnc([C@H]3C[C@H](O)[C@@H](CO)O3)s2)c1,·,·,·,·,-7,·
COc1ccc(NC(=S)N(Cc2ccc(C(=O)O)cc2)Cc2ccc(OC)c(OC)c2)cc1,8,4,91*,3,-10,+
CNC(=O)c1ccc(-n2cccn2)nc1,7,5,5,-2,14,14
Nc1nc(-c2ccc3c(c2)OCCO3)cs1,-8,-1,-2,-6,-2,25
Cc1noc(C)c1CSCC(=O)OCC(=O)Nc1sccc1C#N,-3,5,58*,-3,0,74*
Nc1ccccc1OCCOCCOc1ccccc1N,1,6,-8,3,-1,-1
O=C(Nc1cccnc1)c1sc(Nc2ccccc2)nc1-c1ccccc1,3,-3,-4,89*,-23,-6
CCOc1cc(/C=N/Nc2ccccc2Cl)ccc1OCC(=O)O,13,53*,10,1,5,0
COC(=O)C1CCN(CC(=O)Nc2sc3c(c2C#N)CCC3)CC1,1,9,13,-6,-6,9
COc1ccccc1CN(Cc1cc2cc3c(cc2[nH]c1=O)OCCO3)Cc1nnnn1Cc1ccco1,-19,21,58*,-17,7,41*
SMILES,ZTA DNA inh,NS3 helicase inh,eIF4H inh,EBNA-1 inh,MLLE-PAM2 inh,PABP polyA inh
CCC(=O)Nc1ccc2ccccc2c1,5,1,0,5,6,-9
CC(NC(=O)OCc1ccccc1)C(=O)NCC(=O)NC(Cc1ccc(OC(C)(C)C)cc1)C(=O)OC(C)(C)C (configuration not stated),2,-23,-12,0,-3,-1
O=C(CCN1C(=O)/C(=C\C=C\c2ccccc2)SC1=S)Nc1cccc(C(=O)O)c1,16,-9,88*,11,-7,78*
COc1cccc2[nH]c3ccccc3c(=O)c12,-10,2,-3,9,21,6
CC1=CC(C)(C)[N+](C)(C)c2ccccc21,-4,7,-8,-11,-98,62*
O=C(Cn1c(=O)n(Cc2ccco2)c(=O)c2c3c(sc21)CCCCC3)Nc1ccccc1,10,14,78*,-8,6,56*
O=c1[nH]n2c(=O)c3c([nH]c2c1N=Nc1cccc(Cl)c1)CCC3,1,31,3,-4,17,-3
CCC(=O)c1ccc(NC(C)=O)cc1O,-2,-1,77*,-2,3,51*
c1ccc2oc(C3=NNC(=NC4CC4)SC3)cc2c1,-3,-4,2,-9,-6,11
O=C(COc1ccc(/C=N/NC(=O)c2ccccc2O)cc1)Nc1ccccc1,5,11,61,14,9,+
CC(=O)Oc1ccc(C(=O)[C@H]2[C@H]3C(=O)N(c4ccc(C)cc4)C(=O)[C@H]3[C@@H]3C=CC=NN32)cc1,-25,34,6,-8,-17,26
O=C(COC(=O)C1CC2C=CC1C2)NCc1ccco1 (configuration not stated),11,23,93*,5,-1,41*
NS(=O)(=O)c1cccc2c1c([N+](=O)[O-])cc1nc(O)c(O)nc12,0,·,·,-5,38*,·
Cc1ccc(C(=O)N/C(=C/c2ccco2)C(=O)O)cc1,-16,20,87*,-10,15,120*
COc1ccc(C(=O)CN2CCN(S(=O)(=O)c3cccc([N+](=O)[O-])c3)CC2)cc1,4,4,2,13,3,13
COc1ccc(NC(=O)/C(C#N)=C\c2ccc(-c3cc(C(=O)O)ccc3C)o2)cc1,-13,21,79*,-16,18,67*
CCN1/C(=C/C=C/C=C/C=C/c2sc3ccccc3[n+]2CC)Sc2ccccc21,60*,-59,15,42*,-34,5
Cc1ccc2c(c1)N(C(=O)c1ccco1)C(C)(C)c1ssc(=S)c1-2,18,-6,+,10,13,75*
Cc1ccc(CNS(=O)(=O)NCc2ccc(Cl)cc2)cc1,10,-13,4,0,-3,-6
COC(=O)c1ccccc1NC(=O)CSc1nnc(C(CO)NC(=O)c2ccccc2Cl)n1C (configuration not stated),4,-2,-9,3,-9,16
O=C(NN1C(=O)/C(=C/C=C/c2ccco2)SC1=S)c1ccccc1O,49*,34,94*,37*,-78,89*
CN(C(=O)CN1C(=O)/C(=C/c2ccccc2Cl)SC1=S)C1CCS(=O)(=O)C1 (configuration not stated),3,-6,-4,-10,41*,10
O=C(CSc1nc2ccccc2s1)c1cc2ccccc2o1,-12,10,60*,-3,-10,103*
CCOC(=O)c1cc2c(=O)n3ccccc3nc2n(Cc2ccco2)c1=NC(=O)c1cccnc1,-4,13,43,1,2,34
Cc1ccc2nc(Cl)c(C3CC(c4ccco4)=NN3C(=O)CCCC(=O)O)cc2c1 (configuration not stated),3,2,17,4,-2,-6
